# Screening results (PubChem BioAssay)
# Only some compounds are listed: those with a hit (about 1.6% of all), similar ones and a draw of the others.
# Neddylation inh: inhibitors of human cullin neddylation; P61081+Q13564; TR-FRET cullin neddylation, biochemical; calls only at 25 µM; 360,000 compounds, 0.58% hits; in the data active means inhibition above about 36%
# RAD54 inh: inhibitors of human RAD54 branch migration; Q92698; inhibition, % at 10.4 µM; 360,000 compounds, 0.14% hits; RAD54 Holliday junction branch migration, FAM/BHQ fluorescence;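 active means mean normalized replicate activity at least 40 and at least half of replicates scoring 40 or more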;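 further: 0% = median of neutral control wells and 100% = median of positive control wells; inhibitors cause a drop in the FAM fluorescence signal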
# RAD52 anneal inh: blocks human RAD52 DNA annealing; P43351; recombinant RAD52 DNA annealing, FRET fluorescence; inhibition, % at 18.7 µM; 360,000 compounds, 0.46% hits; AID 651710;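 active means every replicate showing at least 50% inhibition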
# Target sequence (P43351 whole entry, looked up): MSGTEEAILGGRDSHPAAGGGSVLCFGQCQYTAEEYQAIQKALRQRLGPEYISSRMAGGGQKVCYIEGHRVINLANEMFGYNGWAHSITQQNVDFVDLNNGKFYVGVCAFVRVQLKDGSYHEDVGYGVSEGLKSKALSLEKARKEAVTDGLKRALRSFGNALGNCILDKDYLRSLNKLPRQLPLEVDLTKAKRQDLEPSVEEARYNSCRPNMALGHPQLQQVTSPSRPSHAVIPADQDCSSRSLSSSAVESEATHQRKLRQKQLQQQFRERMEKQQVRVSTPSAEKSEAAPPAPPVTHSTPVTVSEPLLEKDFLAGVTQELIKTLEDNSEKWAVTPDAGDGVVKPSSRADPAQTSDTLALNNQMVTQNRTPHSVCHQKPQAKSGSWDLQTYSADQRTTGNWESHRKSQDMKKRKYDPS
# UBC13 inh: blocks human UBC13 polyubiquitin chain formation; P61088; TR-FRET; inhibition, % at 20 µM; 330,000 compounds, 0.47% hits; in the data active means inhibition above about 45%, passing the limit was not always enough
# Target sequence (P61088 whole entry, looked up): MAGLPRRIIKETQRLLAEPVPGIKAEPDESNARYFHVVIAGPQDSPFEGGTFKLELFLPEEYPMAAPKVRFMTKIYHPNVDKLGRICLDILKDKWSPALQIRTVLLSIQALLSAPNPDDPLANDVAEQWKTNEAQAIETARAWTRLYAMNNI
# Apaf-1 inh: inhibitors of human Apaf-1 apoptosome | reconstituted apoptosome caspase-3 activity, DEVD-Rh110 fluorescence | inhibition, % at 20 µM | 330,000 compounds, 0.71% hits | AID 489030 | O14727; active means inhibition of at least 40% at 20 µM;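 further: plate controls were DMSO wells for no effect and DEVD-CHO caspase inhibitor wells for full effect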
#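 Material: reconstituted apoptosome with Apaf-1, cytochrome c, caspase-9, procaspase-3, dATP. Technique: Rh110 fluorescence intensity. Buffer or medium: pH 7.5 Hepes buffer with CHAPS, BSA, DTT. Times: 30 min plus 50 min, RT.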
# DNA FID counter: displaces DNA intercalator in HCV helicase counter-screen | 290,000 compounds, 0.17% hits | AID 1845 | DNA fluorescent intercalator displacement, fluorescence | inhibition, % at 7.9 µM; in the data active means inhibition above about 37%;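 further: 0% = vehicle and 100% = reference compound; higher means more ethidium bromide displaced from hairpin DNA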
# Casp3 UBC13 ctr: caspase-3 inhibition (UBC13 counter-screen); shares compounds with UBC13 inh; Recombinant caspase-3, Caspase-Glo 3/7 luminescence, 60 min; inhibition, % at 20 µM; 1,400 compounds, 4% hits; AID 488856;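 active means mean inhibition across replicates above about 26%, limit read from the data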;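 further: plate controls were DMSO with caspase-3 for no effect and DMSO wells lacking enzyme for full effect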
# UBC13 conf: human UBC13 polyubiquitin inhibition, confirmed; shares compounds with UBC13 inh; inhibition, % at 10 µM; AID 488859; 1,400 compounds, 68% hits; UBC13 polyubiquitination, TR-FRET, biochemical; in the data active means inhibition above about 45%
# Starred values were filed as active, the others as inactive; i = inactive; x = no result given; + = active, no number.
SMILES,Neddylation inh,RAD54 inh,RAD52 anneal inh,UBC13 inh,Apaf-1 inh,DNA FID counter,Casp3 UBC13 ctr,UBC13 conf
CC(C)CC#Cc1cnc2c(c1)C(=O)N([C@H](C)CO)C[C@@H](C)[C@@H](CN(C)C(=O)c1cccnc1)O2,x,6.4,9.5,x,x,x,x,x
CC(C)NC(=O)Nc1ccc2c(c1)C(=O)N([C@@H](C)CO)C[C@@H](C)[C@H](CN(C)Cc1ccncc1)O2,x,9.4,-7.3,x,x,x,x,x
CCCCN(CC)c1nc(-c2ccncc2)nc2ccccc12,i,12.3,x,22.9,21.8,-15.4,x,x
CSCCC(NC(=O)c1ccccc1Cl)C(=O)NNC(=O)c1csc(N2CCOCC2)n1 (stereo not given),i,4.4,-9.8,50.2*,0.1,x,-1.5,57.0*
[O-]C(=C(C(=S)Nc1cccc2ccccc12)[n+]1cccc(CO)c1)c1ccc(Cl)s1,i,x,-4.9,x,x,x,x,x
Cc1ccc(CN2CCC(CNC(=O)c3ccc(NC(=O)C4=CSCCO4)cc3)CC2)cc1,i,1.2,-1.3,71.6*,-3.2,9.9,-0.9,95.9*
CN(C)S(=O)(=O)c1cccc(COC(=O)c2ccc(Cl)cc2O)c1,i,x,-14.3,0.5,1.7,-19.0,x,x
COc1ccccc1NC(=O)c1cc(S(=O)(=O)N2CCCCCC2)ccc1F,i,-11.1,-6.3,67.7*,20.9,-30.0,-4.3,90.2*
Cc1cccc(-c2ccc([C@@H]3[C@@H](CO)N4C(=O)CN(C(=O)Cc5ccccn5)C[C@@H]34)cc2)c1,x,x,-12.1,x,x,x,x,x
CC(C)(C)OC(=O)N1CCC(NC(=O)c2nc[nH]c2C(=O)NC2CCN(C(=O)OC(C)(C)C)CC2)CC1,i,-0.3,-9.1,8.4,19.3,x,x,x
CCS(=O)(=O)N1CC2(C1)[C@@H](c1ccccc1)[C@@H](CO)N2CCC(F)(F)F,x,x,-13.6,x,x,x,x,x
Cc1ccc(Cn2c(SCC(=O)NCC3CCCO3)nc3ccsc3c2=O)cc1 (stereo not given),i,x,-17.7,29.9,2.2,-9.7,x,x
CCN1CCCC1CNC(=O)c1cc2cc(F)ccc2[nH]1 (stereo not given),+,4.1,-13.3,-0.7,12.9,1.0,x,x
COc1cc2c(c(OC)c1OC)-c1c(cc3c(c1O)OCO3)C[C@@H](C)[C@@H](C)C2,i,-5.2,7.8,2.8,14.8,x,x,x
COc1cc(CN2CC3(CN(C(=O)c4cccnc4)C3)c3c([nH]c4cc(OC)ccc34)[C@H]2CO)cc(OC)c1,x,x,2.3,x,x,x,x,x
O=c1c(Cl)c(NCCCO)cnn1-c1nc2ccccc2[nH]1,i,18.0,x,90.7*,-20.2,-6.2,92.8*,109.5*
Cc1cc(C)cc(N(C(=O)c2snc(C(N)=O)c2N)C(C(=O)NCC2CCCO2)c2ccc(C)o2)c1 (stereo not given),x,25.9,-21.1,60.5*,16.0,-44.1,-0.2,49.1*
O=C(C[C@@H]1C[C@@H]2c3cc(NC(=O)c4cccnc4)ccc3O[C@@H]2[C@@H](CO)O1)NCc1ccc(Oc2ccccc2)cc1,x,9.2,-18.6,x,x,x,x,x
COc1ccccc1CNS(=O)(=O)c1c(C)nc2scc(C)n2c1=O,i,3.6,0.6,-1.8,2.9,-9.4,x,x
Cc1c(Cl)cccc1-n1nnnc1-c1cccs1,i,-1.6,x,2.5,6.8,-10.7,x,x
COc1ccc2[nH]c3c(=O)n(N)c(C)nc3c2c1,x,-3.2,x,5.9,-3.1,0.2,x,x
NC(N)=N/N=C/c1ccc2cccc(OCc3ccccc3)c2n1,+,x,37.4,50.1*,4.4,11.2,-0.6,41.2
CCN(CC)CCCN(C(=O)c1cccs1)c1nc(-c2ccc(OC)cc2)cs1,i,19.2,x,13.5,25.4,26.9,x,x
NCCCC[C@H]1CN=C(N)N1CCc1cccc2ccccc12,i,31.7,28.3,5.2,3.9,x,x,x
CN(C)CCn1c(SCc2ccccc2C#N)nc2c(sc3ccccc32)c1=O,+,15.1,7.6,29.0,9.5,-1.0,x,x
SMILES,Neddylation inh,RAD54 inh,RAD52 anneal inh,UBC13 inh,Apaf-1 inh,DNA FID counter,Casp3 UBC13 ctr,UBC13 conf
Cc1ccc2nc(CSc3nc(C)cc(C)c3C#N)[nH]c2c1,+,-7.0,x,2.1,-9.4,-6.0,x,x
C[C@H](CO)N1C[C@H](C)[C@@H](CN(C)S(=O)(=O)c2ccc(F)cc2)Oc2ccc(NC(=O)Nc3ccc(F)cc3)cc2CC1=O,x,3.2,12.1,x,x,x,x,x
COCC#Cc1cnc2c(c1)C(=O)N([C@@H](C)CO)C[C@H](C)[C@@H](CN(C)C(=O)NC1CCCC1)O2,x,1.1,6.4,x,x,x,x,x
CC1CCN(CCNC(=O)c2ccc3c(=O)n(Cc4ccc(Cl)cc4)c(=S)[nH]c3c2)CC1,i,2.3,x,45.3*,36.0,14.7,-3.3,60.9*
N#C[C@@H]1[C@@H](c2ccccc2C2=CCCCC2)[C@H](CO)N1C(=O)NC1CCCCC1,x,x,-0.3,x,x,x,x,x
O=C(O)c1c(-c2ccccc2)oc2ccc(O)cc12,x,2.8,-5.8,2.7,-5.2,-1.3,x,x
Cc1cc(C)c2sc(N(CCCN(C)C)C(=O)c3ccc(S(=O)(=O)N4CCc5ccccc5C4)cc3)nc2c1,i,6.4,x,87.1*,22.5,x,-5.1,112.0*
N#Cc1cc(-c2cccc(Cl)c2)c[nH]c1=O,i,x,x,0.2,-3.9,-4.3,x,x
COc1ccc(/C=C/c2ccc3ccccc3[n+]2C)cc1OC,i,32.4,x,-46.2,-3.2,6.8,x,x
Cc1ccc(-c2cc(C(F)(F)F)n3nc(C(=O)NCCCn4ccnc4)cc3n2)cc1C,+,12.2,x,13.8,-9.9,-1.5,x,x
C[C@H](CO)N1C[C@H](C)[C@H](CN(C)S(=O)(=O)c2ccc(F)cc2)Oc2ncc(C#Cc3cccc(F)c3)cc2C1=O,x,-3.5,-2.1,x,x,x,x,x
O=C(NCCCN1CCOCC1)c1ccc2c(=O)n(Cc3cccc(Br)c3)c(=S)[nH]c2c1,i,0.4,x,48.6*,22.4,14.5,-2.5,59.8*
CN1CCc2c(sc(/N=C/c3c[nH]c4ccccc34)c2C(N)=O)C1,i,7.1,-159.5,85.4*,-0.6,0.7,2.2,-10.1
CC1(C)Cc2c(c(N3CCOCC3)nc3sc4c(=O)[nH]cnc4c23)CS1,i,7.4,x,49.7*,11.3,-10.9,-1.9,54.5*
COc1cc2[nH]c3c(N4CCN(c5ccc(Cl)cc5)CC4)ncnc3c2cc1OC,i,6.2,x,51.4*,0.2,0.9,1.9,33.3
C#CCOCCOCCOCCNc1nc(N2CCN(C(=O)CCCCCCCCCCNC(=O)[C@H](CCCCN)n3cc(C[C@@H](C)CC)nn3)CC2)nc(N2CCN(C(=O)CCCCCCCCCCNC(=O)[C@H](CCCCN)n3cc(C[C@@H](C)CC)nn3)CC2)n1,i,7.7,x,x,x,x,x,x
Cc1ccc(S(=O)(=O)Nc2c(NC3CCCCC3)c3ccccc3oc2=O)cc1C,+,11.7,-11.1,6.6,7.2,-37.0,x,x
